Assay results as given in publication PMC4381552 (Cell reports, 2014).

How the values were obtained:
[1] = ref Tijono et al., 2013; cited from earlier work
[2] = target: WT hSTING (Homo sapiens, UniProt Q86WV6, H232R); test: Cytokine/chemokine induction in STING^Gt/Gt BMDCs reconstituted with hSTING; assay type: cell-based; conditions: 50 µg/ml DMXAA, 3 hr, real-time PCR
Procedure, shortened: (§1)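 STING-deficient BMDCs were derived from STINGGt/Gt mouse bone marrow cultured with GM-CSF for 10 days and plated at 1 × 10^6 cells/well. They were infected with retroviruses expressing hSTING variants, and hSTING levels were checked by western blot. […] IFNB1, CXCL10, CCL5 and IL-6 mRNA were measured by real-time PCR. Data are means ± SEM (n = 3) from one of two experiments.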

[3] = target: hSTING Q266L (Homo sapiens, UniProt Q86WV6, H232R/Q266L); test: IFN-β luciferase reporter assay in transfected 293T cells; assay type: cell-based; conditions: 0.18 mM DMXAA, 12 hr
Procedure, shortened: (§2)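 HEK293T cells were reverse-transfected with full-length STING plasmids, expressed at moderate levels, plus IFN-β reporter constructs. […] Luciferase was read 12 hr later. Gaussia luciferase was normalized to constitutive firefly luciferase. Values are means of triplicates + SEM, representative of three independent experiments.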

[4] = target: hSTING^group1 (aa 140-379) (Homo sapiens, UniProt Q86WV6, E174G/H185L/H232R/L189M/Q196R/R191S/T181M/V194G/Y182F/Y186H); test: ITC binding of DMXAA to STING CTD; conditions: 25°C
[5] = target: hSTING^S162A (Homo sapiens, UniProt Q86WV6, H232R/S162A); test: Cytokine/chemokine induction in STING^Gt/Gt BMDCs reconstituted with hSTING; assay type: cell-based; conditions: 50 µg/ml DMXAA, 3 hr, real-time PCR
Procedure, shortened: as §1

[6] = target: hSTING^group134 (Homo sapiens, UniProt Q86WV6, A300E/A302V/A350V/D297E/E174G/E362R/E369D/F378L/G344N/H185L/H232R/K347M/K370Q/L189M/L346P/M357L/Q196R/Q276K/Q306R/R191S/S275A/S345A/S353P/S379I/T181M/T354P/T356V/V194G/V343M/V351A/Y182F/Y186H/Y274D); test: IFN-β luciferase reporter assay in transfected 293T cells; assay type: cell-based; conditions: 0.18 mM DMXAA (50 μg/ml), 12 hr, versus hSTING^group1234
Procedure, shortened: as §2

[7] = system: non-small-cell lung cancer; conditions: in combination with paclitaxel and carboplatin; ref Lara et al., 2011; cited from earlier work
[8] = target: hSTING I235L (Homo sapiens, UniProt Q86WV6, H232R/I235L); test: IFN-β luciferase reporter assay in transfected 293T cells; assay type: cell-based; conditions: 0.18 mM DMXAA, 12 hr
Procedure, shortened: as §2

[9] = target: hSTING Q266I (Homo sapiens, UniProt Q86WV6, H232R/Q266I); test: as above; assay type: cell-based; conditions: 0.18 mM DMXAA, 12 hr
Procedure, shortened: as §2

[10] = target: hSTING Q266V (Homo sapiens, UniProt Q86WV6, H232R/Q266V); test: as above; assay type: cell-based; conditions: 0.18 mM DMXAA, 12 hr
Procedure, shortened: as §2

[11] = target: hSTING^group2 (Homo sapiens, UniProt Q86WV6, D237N/G230I/H232R/I244V/K224M/L222R/T229N); test: IFN-β luciferase reporter assay in transfected 293T cells; assay type: cell-based; conditions: 0.18 mM DMXAA (50 μg/ml), 12 hr
[12] = target: hSTING^G230I (Homo sapiens, UniProt Q86WV6, G230I/H232R); test: Cytokine/chemokine induction in STING^Gt/Gt BMDCs reconstituted with hSTING; assay type: cell-based; conditions: 50 µg/ml DMXAA, 3 hr, real-time PCR
Procedure, shortened: as §1

[13] = target: hSTING^S162A/Q266I (Homo sapiens, UniProt Q86WV6, H232R/Q266I/S162A); test: as above; assay type: cell-based; conditions: 50 µg/ml DMXAA, 3 hr, real-time PCR
Procedure, shortened: as §1

[14] = target: hSTING^group4 (Homo sapiens, UniProt Q86WV6, A350V/E362R/E369D/F378L/G344N/H232R/K347M/K370Q/L346P/M357L/S345A/S353P/S379I/T354P/T356V/V343M/V351A); test: ITC binding of DMXAA to STING CTD; conditions: 25°C
[15] = target: hSTING G166S (Homo sapiens, UniProt Q86WV6, G166S/H232R); test: IFN-β luciferase reporter assay in transfected 293T cells; assay type: cell-based; conditions: 0.18 mM DMXAA, 12 hr
Procedure, shortened: as §2

[16] = system: all hSTING alleles with S162A/Q266I double substitution; test: as above; assay type: cell-based, human; conditions: 0.18 mM DMXAA, alleles R232, HAQ, H232, AQ, Q293
Procedure, shortened: as §2

[17] = target: hSTING^group3 (Homo sapiens, UniProt Q86WV6, A300E/A302V/D297E/H232R/Q276K/Q306R/S275A/Y274D); test: ITC binding of DMXAA to STING CTD; conditions: 25°C
[18] = target: wild-type (WT) hSTING (Homo sapiens, UniProt Q86WV6, H232R); test: ITC binding of DMXAA to STING CTD; conditions: 25°C
[19] = target: hSTING^S162A/G230I/Q266I (Homo sapiens, UniProt Q86WV6, G230I/H232R/Q266I/S162A); test: Cytokine/chemokine induction in STING^Gt/Gt BMDCs reconstituted with hSTING; assay type: cell-based; conditions: 50 µg/ml DMXAA
Procedure, shortened: as §1

Sequence of hSTING^S162A/G230I/Q266I (Q86WV6 whole entry S162A/G230I/H232R/Q266I): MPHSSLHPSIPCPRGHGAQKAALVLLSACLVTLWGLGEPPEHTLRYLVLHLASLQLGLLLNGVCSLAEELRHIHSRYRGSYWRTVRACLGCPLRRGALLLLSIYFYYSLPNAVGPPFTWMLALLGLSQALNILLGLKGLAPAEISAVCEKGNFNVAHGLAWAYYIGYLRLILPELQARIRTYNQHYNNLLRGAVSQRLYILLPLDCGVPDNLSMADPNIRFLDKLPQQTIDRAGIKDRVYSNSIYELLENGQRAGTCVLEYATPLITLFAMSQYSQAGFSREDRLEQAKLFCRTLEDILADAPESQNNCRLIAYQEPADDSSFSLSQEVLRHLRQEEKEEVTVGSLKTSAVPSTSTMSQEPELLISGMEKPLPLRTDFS
Sequence of hSTING^group1 (aa 140-379) (Q86WV6 140-379 E174G/T181M/Y182F/H185L/Y186H/L189M/R191S/V194G/Q196R/H232R): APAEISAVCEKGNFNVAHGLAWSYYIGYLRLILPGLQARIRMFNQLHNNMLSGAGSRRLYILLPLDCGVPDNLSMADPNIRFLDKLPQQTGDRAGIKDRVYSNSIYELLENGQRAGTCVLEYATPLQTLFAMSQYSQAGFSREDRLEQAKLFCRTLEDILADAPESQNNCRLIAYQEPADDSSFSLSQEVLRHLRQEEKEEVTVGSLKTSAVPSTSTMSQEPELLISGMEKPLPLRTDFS
Sequence of hSTING Q266V (Q86WV6 whole entry H232R/Q266V): as the sequence (Q86WV6 whole entry S162A/G230I/H232R/Q266I) above, with A162S, I230G, I266V counted along it
Sequence of WT hSTING (Q86WV6 whole entry H232R): as the sequence (Q86WV6 whole entry S162A/G230I/H232R/Q266I) above, with A162S, I230G, I266Q counted along it
Sequence of hSTING^group4 (Q86WV6 140-379 with the stated changes): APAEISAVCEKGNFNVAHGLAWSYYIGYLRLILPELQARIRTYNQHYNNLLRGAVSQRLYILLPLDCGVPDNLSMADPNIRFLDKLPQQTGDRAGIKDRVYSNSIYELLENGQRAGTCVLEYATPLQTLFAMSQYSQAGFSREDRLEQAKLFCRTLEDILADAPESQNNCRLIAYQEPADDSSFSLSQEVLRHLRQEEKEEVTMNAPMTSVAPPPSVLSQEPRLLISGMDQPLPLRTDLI
Sequence of hSTING^G230I (Q86WV6 whole entry G230I/H232R): as the sequence (Q86WV6 whole entry S162A/G230I/H232R/Q266I) above, with A162S, I266Q counted along it
Sequence of hSTING^S162A (Q86WV6 whole entry S162A/H232R): as the sequence (Q86WV6 whole entry S162A/G230I/H232R/Q266I) above, with I230G, I266Q counted along it
Sequence of hSTING^S162A/Q266I (Q86WV6 whole entry S162A/H232R/Q266I): as the sequence (Q86WV6 whole entry S162A/G230I/H232R/Q266I) above, with I230G counted along it
Sequence of hSTING^group3 (Q86WV6 140-379 H232R/Y274D/S275A/Q276K/D297E/A300E/A302V/Q306R): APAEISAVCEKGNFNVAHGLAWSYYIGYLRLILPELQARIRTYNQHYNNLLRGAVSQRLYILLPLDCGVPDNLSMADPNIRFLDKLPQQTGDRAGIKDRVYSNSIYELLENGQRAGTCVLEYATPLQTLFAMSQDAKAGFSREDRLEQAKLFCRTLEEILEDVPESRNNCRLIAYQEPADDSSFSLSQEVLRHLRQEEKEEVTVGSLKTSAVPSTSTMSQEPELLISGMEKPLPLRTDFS
Sequence of hSTING Q266L (Q86WV6 whole entry H232R/Q266L): as the sequence (Q86WV6 whole entry S162A/G230I/H232R/Q266I) above, with A162S, I230G, I266L counted along it
Sequence of hSTING I235L (Q86WV6 whole entry H232R/I235L): as the sequence (Q86WV6 whole entry S162A/G230I/H232R/Q266I) above, with A162S, I230G, I235L, I266Q counted along it
Sequence of hSTING^group134 (Q86WV6 1-379 with the stated changes): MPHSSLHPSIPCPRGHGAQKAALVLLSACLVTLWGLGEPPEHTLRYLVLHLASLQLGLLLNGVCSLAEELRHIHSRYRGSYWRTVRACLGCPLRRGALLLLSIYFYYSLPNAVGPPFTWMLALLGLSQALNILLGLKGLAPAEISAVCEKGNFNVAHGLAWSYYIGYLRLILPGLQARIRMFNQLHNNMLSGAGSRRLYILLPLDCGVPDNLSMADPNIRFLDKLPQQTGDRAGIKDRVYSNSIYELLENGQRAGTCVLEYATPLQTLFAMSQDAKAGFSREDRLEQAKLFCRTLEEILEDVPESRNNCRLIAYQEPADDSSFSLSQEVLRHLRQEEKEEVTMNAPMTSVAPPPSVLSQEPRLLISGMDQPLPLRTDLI
Sequence of hSTING Q266I (Q86WV6 whole entry H232R/Q266I): as the sequence (Q86WV6 whole entry S162A/G230I/H232R/Q266I) above, with A162S, I230G counted along it
Sequence of hSTING G166S (Q86WV6 whole entry G166S/H232R): as the sequence (Q86WV6 whole entry S162A/G230I/H232R/Q266I) above, with A162S, G166S, I230G, I266Q counted along it
Sequence of hSTING^group2 (Q86WV6 whole entry L222R/K224M/T229N/G230I/H232R/D237N/I244V): as the sequence (Q86WV6 whole entry S162A/G230I/H232R/Q266I) above, with A162S, L222R, K224M, T229N, D237N, I244V, I266Q counted along it
Sequence of wild-type (WT) hSTING (Q86WV6 140-379 H232R): as the sequence (Q86WV6 140-379 H232R/Y274D/S275A/Q276K/D297E/A300E/A302V/Q306R) above, with D135Y, A136S, K137Q, E158D, E161A, V163A, R167Q counted along it

**Q.** With `Cc1ccc2oc3c(CC(=O)O)cccc3c(=O)c2c1` [7-methyl-XAA] as the compound, how does the activity in human [1] read?
**A.** weak yet human-active

**Q.** For `Cc1cccc2oc3c(CC(=O)O)cccc3c(=O)c12` [8-methyl-XAA], which activity in human [1] is on record?
**A.** weak yet human-active

**Q.** For `Cc1ccc2c(=O)c3cccc(CC(=O)O)c3oc2c1C` [DMXAA, 5,6-dimethylxanthenone-4-acetic acid], which “IFN-β mRNA upregulation” value [2] is on record?
**A.** did not induce the upregulation

**Q.** What about the IFN-β induction [3] of the same compound?
**A.** less pronounced gain

**Q.** And the “binding to DMXAA” value [4]?
**A.** no detectable binding

**Q.** And the “increase in IFN-β mRNA levels” value [5]?
**A.** 2.2 fold

**Q.** What about the IFN-β reporter response [6] of the same compound?
**A.** strongly diminished DMXAA activation

**Q.** What about the “outcome of human phase III trials” value [7] of the same compound?
**A.** failed

**Q.** What about the IFN-β induction [8] of the same compound?
**A.** showed no effects

**Q.** What about the IFN-β induction [9] of the same compound?
**A.** conferred DMXAA sensitivity

**Q.** And the IFN-β induction [10]?
**A.** showed no effects

**Q.** And the IFN-β reporter response [11]?
**A.** showed responsiveness to DMXAA

**Q.** And the “increase in IFN-β mRNA levels” value [12]?
**A.** 2.6 fold

**Q.** And the “increase in IFN-β mRNA levels” value [13]?
**A.** 3.1 fold

**Q.** And the “binding to DMXAA” value [14]?
**A.** no detectable binding

**Q.** And the IFN-β induction [15]?
**A.** showed no effects

**Q.** What about the “DMXAA responsiveness (IFN-β reporter)” value [16] of the same compound?
**A.** able to induce DMXAA responsiveness

**Q.** And the “binding to DMXAA” value [17]?
**A.** no detectable binding

**Q.** What about the “binding to DMXAA” value [18] of the same compound?
**A.** no detectable binding

**Q.** What about the “increase in IFN-β mRNA levels” value ([19]; 3 hr, real-time PCR) of the same compound?
**A.** 4.2 fold

**Q.** What about the “upregulation of CXCL10, CCL5, and IL-6 mRNAs” value ([19]; 3 hr, real-time PCR) of the same compound?
**A.** strongest induction among the four mutants

**Q.** And the “CXCL10 production (supernatant, ELISA)” value ([19]; 18 hr)?
**A.** highest level of CXCL10 production
